An excerpt weighted towards active compounds, which were near 3.1% of everything screened.
Calb FLC: affects C. albicans growth with fluconazole. C. albicans CaCi-2 (fluconazole-resistant clinical isolate) + fluconazole, Alamar Blue growth, 48 h. growth inhibition, % (no concentration beside the values). hit rate 0.57% among 300,000. AID 1979;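 active means growth inhibition above about 58% in most replicates, limit read from the data, passing the limit was not always enough; inconclusive means exactly half the replicates above a set limit; inactive means most replicates below a set limit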;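 further: all wells also contain fluconazole at 8 µg/ml as a sub-toxic cotreatment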
T cruzi repl: blocks replication of Trypanosoma cruzi; T. cruzi beta-gal in NIH3T3, luminescence, 90 h; hit rate 1.4% among 300,000; AID 1885; inhibition, % (concentration not given with the values);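 active means mean inhibition across valid replicates above about 55%, limit read from the data; inconclusive means mean below that limit but half or more replicates reach it; inactive means mean below it, under half of replicates reach it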;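 further: signal also drops with host cell toxicity which is not excluded here; higher percent means less beta-gal luminescence so fewer parasites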
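assay system = mouse NIH/3T3 fibroblasts infected with β-gal-expressing T. cruzi Tulahuen C4 | input = 5,000 NIH/3T3 host cells per well | buffer or medium = DMEM plus 2% FBS | timing = 3 h host attachment, then at least 90 h co-culture | measured by = GalScreen luminescence, 60 min | evaluation = luminescence reflecting intracellular parasite burden, expressed as percent inhibition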
Beta apoptosis: blocks beta cell apoptosis; INS-1E cytokine-induced death, ATP luminescence, 48 h; percent of positive-control rescue, neutral wells zero; AID 435005; hit rate 0.8% among 300,000; protection from apoptosis, % (no concentration beside the values);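 active means Every replicate reaches about 75%, or at least half do and their mean reaches it too, limit read from the data; inconclusive means At least half of replicates reach the limit but their mean does not; inactive means Under half of replicates reach the limit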;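 further: higher means more ATP so stronger rescue from cytokine killing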
H9c2 TAG inh: reduces triacylglycerol accumulation in H9c2 cells; Nile Red lipid (TAG) fluorescence; cells loaded with 200 µM oleic acid; inhibition, % at 12.5 µM; hit rate 0.66% among 230,000; AID 651582;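 active means pattern-corrected inhibition of lipid staining of at least 50% with the nuclear-stain viability signal not falling by more than 50%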
A1 inh: inhibitors of the anti-apoptotic protein A1, read as caspase activation | caspase activation, % (concentration not given with the values) | hit rate 0.066% among 330,000 | MEF A1-2A-BIM cells, Caspase-Glo 3/7 luminescence, 3 h; percent of clofoctol response, vehicle zero;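 active means over half of replicate activation scores above 10%, or exactly half above 10 with the replicate mean above 10; inconclusive means replicate mean below 10 yet half the replicates above 10; inactive means over half of replicates below 10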
CSC inhib: cancer stem cell inhibition; cancer stem cell-like cells viability, luminescence; inhibition, % at 7.5 µM; hit rate 1.1% among 300,000; AID 2717; in the data active means inhibition above about 75%; inconclusive means no clear call, values can overlap the other calls; tested in HMLE shEcad cells
H9c2 TAG conf: triacylglycerol accumulation inhibition, confirmation; shares compounds with H9c2 TAG inh; H9c2 lipid accumulation, Nile Red fluorescence; cells loaded with 200 µM oleic acid; inhibition, % at 12.5 µM; hit rate 71% among 990; AID 651629;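 active means mean inhibition across replicates of 40% or more; inactive means mean inhibition below 40%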
Each line names hits and unclear results; the compound was inactive in the other large screens (follow-up assays come after a bar, where shown).

CCc1ccc(NCc2ccc(OC)c(Cn3ccnc3)c2)cc1	none (no result: H9c2 TAG inh)
O=C1Cc2ccccc2N1c1ccccc1	none (no result: Beta apoptosis)
C[C@@]12CCC=C[C@H]1[C@H](c1ccoc1)N(Cc1ccccc1)C2=O	H9c2 TAG inh 78.8 | H9c2 TAG conf inactive
CCOc1c(C)cnc2c1c(=O)n(Cc1c(F)cccc1Cl)c(=O)n2C	none (no result: H9c2 TAG inh)
COc1ccc(OC)c(N(CCN2C(=O)c3ccccc3C2=O)C(=O)CCl)c1	H9c2 TAG inh 52 (no result: Calb FLC, T cruzi repl, Beta apoptosis, A1 inh, CSC inhib) | H9c2 TAG conf 53
COc1ccc(Nc2nc3cc(-c4sccc4C)sc3c(=O)n2C)cc1OC	H9c2 TAG inh 57.3 (no result: Calb FLC, T cruzi repl, Beta apoptosis, A1 inh, CSC inhib) | H9c2 TAG conf 71.0
COc1ccc(CN(CC(O)COCc2ccccc2)S(=O)(=O)c2ccccc2Br)cc1OC (stereo not given)	none (no result: Calb FLC, T cruzi repl, Beta apoptosis, A1 inh, CSC inhib)
COCc1ccc(C(=O)N2CCCC(N3CCN(c4cccc(Cl)c4)CC3)C2)s1 (stereo not given)	none (no result: Calb FLC, T cruzi repl, Beta apoptosis, A1 inh, CSC inhib)
O=C(CC(=O)c1c(F)cccc1Cl)c1ccccc1O	none (no result: H9c2 TAG inh)
CC(=O)Nc1ccc(C(=O)N/N=C/c2cc(Br)cc(Br)c2O)cc1	none
O=[N+]([O-])c1ccc(-c2cn3nc(-c4ccccc4)c(-c4ccccc4)nc3n2)cc1	H9c2 TAG inh 87 | H9c2 TAG conf inactive
COc1cccc(Cn2c3ccc(NC(=O)CCc4ccc(F)cc4)cc3c(=O)n2C)c1	H9c2 TAG inh 51.7 (no result: Calb FLC, T cruzi repl, Beta apoptosis, A1 inh, CSC inhib) | H9c2 TAG conf 69.0
CC(C)c1ccc2c(c1)C(c1cccs1)=NNC(c1ccncc1)=N2	none
COc1ccc(NC(=O)c2ccccc2)cc1	none (no result: Calb FLC, T cruzi repl)
CCOc1cc(CNc2ccc(N3CCOCC3)cc2)cc(Br)c1OCC	none (no result: Beta apoptosis, H9c2 TAG inh, CSC inhib)
CCOc1cc(N2CCOCC2)c(OCC)cc1NC(=O)CC12CC3CC(CC(C3)C1)C2	H9c2 TAG inh 74 | H9c2 TAG conf 47
COc1cc(C(=O)OCC(=O)Nc2cc(S(=O)(=O)N3CCOCC3)ccc2C)ccc1OCC(C)C	none
COc1cc(-c2cc(C(=O)NCc3ccco3)c3ccccc3n2)cc(OC)c1OC	none (no result: Beta apoptosis, H9c2 TAG inh)
Cn1cc(CN2CCC(C(=O)NC(c3ccc(F)cc3)c3ccc4ccccc4n3)CC2)c2ccccc21 (stereo not given)	H9c2 TAG inh 102.7 (no result: Calb FLC, T cruzi repl, Beta apoptosis, A1 inh, CSC inhib) | H9c2 TAG conf 97.9
Cc1cccn2c(=O)c3cc(C(=O)NC4CCCC4)c(=N)n(C4CCCC4)c3nc12	T cruzi repl inconclusive, H9c2 TAG inh 51.4 | H9c2 TAG conf 44.2
CCCCCCCCn1c(N2CCN(c3cccc(Cl)c3)CC2)nc2c1c(=O)[nH]c(=O)n2C	T cruzi repl 54.9, H9c2 TAG inh 65.3 | H9c2 TAG conf 65.6
CCOc1ccc(NC(=O)CN(C)C(=O)c2cc3c(s2)CCC3)cc1OCC	none (no result: Calb FLC, T cruzi repl, Beta apoptosis, A1 inh, CSC inhib)
CN(CC(=O)Nc1cccc(F)c1)C(=O)c1cn(-c2ccccc2)nc1-c1cccs1	none
Cc1ccc(NC(=O)CSc2nnnn2-c2ccc3c(c2)OCO3)cc1C	H9c2 TAG inh 56.5 | H9c2 TAG conf inactive
CCCCc1ccc(N=N/C(C(=O)Nc2cc(OC)c(NC(C)=O)cc2OC)=C(/C)O)cc1	H9c2 TAG inh 55 | H9c2 TAG conf 68
CCC(=O)Nc1ccc(-c2nnc(-c3ccccc3)o2)cc1	T cruzi repl 57, H9c2 TAG inh 52 | H9c2 TAG conf 43
COc1cc(/C=C(/C#N)c2ccccc2)ccc1Oc1ccc([N+](=O)[O-])cn1	Calb FLC inconclusive
Cc1ccc(Cn2c(C(C)Nc3nc(-c4ccc(Cl)c([N+](=O)[O-])c4)cs3)nc3cc(C(F)(F)F)ccc32)cc1 (stereo not given)	H9c2 TAG inh 70 | H9c2 TAG conf 71
Oc1ccc(Cn2ccnc2)c2cccnc12	none (no result: CSC inhib)
COc1ccc(C2NCCc3c2[nH]c2ccccc32)cc1CSc1nc2ccccc2s1 (stereo not given)	H9c2 TAG inh 56.9, CSC inhib 115.6 | H9c2 TAG conf 51.0
CN(C)CCCN1c2ccccc2Sc2ccccc21	H9c2 TAG inh 60.5, A1 inh inconclusive (no result: Calb FLC) | H9c2 TAG conf 47.0
CSc1nsc(SCC(=O)Nc2ccccc2C(=O)O)n1	none (no result: H9c2 TAG inh, CSC inhib)
CNCCCN1c2ccccc2CCc2ccccc21	H9c2 TAG inh 57.2 (no result: Calb FLC) | H9c2 TAG conf 47.0
CCn1c(SCC(=O)Nc2nc(-c3ccc(C)cc3)cs2)nnc1-c1ccccc1O	H9c2 TAG inh 80 (no result: CSC inhib) | H9c2 TAG conf 68
CCCc1nc2oc3c(NCCN(C)C)ncnc3c2c2c1CCCC2	H9c2 TAG inh 58 | H9c2 TAG conf inactive
CC(=O)N1CCN(C(c2ccccc2)c2ccccc2)CC1	A1 inh inconclusive (no result: T cruzi repl, Beta apoptosis, H9c2 TAG inh, CSC inhib)
CNC(=O)c1ccc(-c2sc3nc(N4CCOCC4)c4c(c3c2N)CCCC4)o1	H9c2 TAG inh 50.7 | H9c2 TAG conf 74.1
O=C(Nc1ccn(CCCNCC(c2ccccc2)c2ccccc2)c(=O)n1)OCc1ccccc1	none (no result: Calb FLC, T cruzi repl, Beta apoptosis, A1 inh, CSC inhib)
CCCCCCSc1cc(-c2nc3ccc(Cl)cn3c2NC2CCCCC2)ccc1OC	H9c2 TAG inh 65.9 | H9c2 TAG conf 44.0
Cn1cc(/C=N/NC(=O)c2ccccc2O)c2ccccc21	none (no result: H9c2 TAG inh)
COc1ccc(OCC(=O)N2CCN(c3nnc(-c4ccc(C)cc4)c4ccccc34)CC2)cc1	none
O=C(CNC1CCCCC1)Nc1ccc([N+](=O)[O-])cc1C(=O)Nc1ccccc1F	none
COc1ccc(Cc2noc(CN3CCC(c4ccncc4)CC3)n2)cc1OC	none
Cc1ccc2oc(NC3=NC4(CCCC4)C4=C(CCCC4=O)N3)nc2c1	H9c2 TAG inh 55 (no result: Calb FLC, T cruzi repl, Beta apoptosis, A1 inh, CSC inhib) | H9c2 TAG conf 62
COc1ccc(NC(=O)C2(C)Cc3c(-c4cccc(NC(C)=O)c4)ccnc3O2)cn1 (stereo not given)	H9c2 TAG inh 58.0 (no result: Calb FLC, T cruzi repl, Beta apoptosis, A1 inh, CSC inhib) | H9c2 TAG conf 52.5
COc1ccccc1S(=O)(=O)N(C)C[C@H]1OCc2cnnn2CCCC(=O)N([C@H](C)CO)C[C@@H]1C	none (no result: Calb FLC, T cruzi repl, Beta apoptosis, A1 inh, CSC inhib)
COc1ccc(NC(=O)C2(C)Cc3c(-c4cccc(C(N)=O)c4)ccnc3O2)cc1 (stereo not given)	H9c2 TAG inh 60.8 (no result: Calb FLC, T cruzi repl, Beta apoptosis, A1 inh, CSC inhib) | H9c2 TAG conf 53.1
Cc1ccc(-n2cc(-c3ccccc3)c3c(N4CCOCC4)ncnc32)cc1	none (no result: Beta apoptosis, A1 inh, CSC inhib)

Screens: PubChem, several laboratories
